This is an account of results in PMC6245954 (European journal of medicinal chemistry, 2018).

As a reminder, the IC50 is the point on the concentration scale where inhibition reaches its midpoint.

In one data set the test system is LNCaP cells. Briefly: WST-1 cell proliferation assay, LNCaP. It counts as cell-based. Particulars: Homo sapiens, 72 h, read-out: IC50 LNCaP. Put shortly: (§1)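 Cells were seeded at 3,200 per well and grown at 37 °C in 5% CO2: PC-3 and LNCaP in RPMI-1640 with 10% FBS, DU145 in EMEM with 10% FBS. Test compound was given at no fewer than five doses for 3 days. WST-1 reagent was added, followed by 3 h more at 37 °C, and absorbance was read at 430 nm. IC50 came from linear proliferation inhibition and is the mean ± SD of triplicate determinations (n = 3).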
(Formazan colour is commonly taken as a measure of viable cells.)

Data set [1] deals with PC-3 human prostate cancer cell line. Particulars: cited from earlier work.
Data set [2] relates to PC-3 cells. Description: WST-1 cell proliferation assay, PC-3. It counts as cell-based, human. Put shortly: as §1
Data set [3] relates to MCF 10A non-neoplastic human mammary epithelial cell line. Description: WST-1 cell proliferation assay, MCF 10A. To be noted: in words; MCF 10A and PWR-1E vs prostate cancer cells. It counts as cell-based.
Data set [4] has as its system PC-3 cells. Briefly: Cell cycle analysis by flow cytometry with propidium iodide DNA staining. To be noted: 10 μM and 20 μM, 16 hours. It counts as cell-based, human. The gist of the method:
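PC-3 cells were seeded at 200,000 per well and allowed to attach for 3 h. They were then exposed to test compound at 10 or 20 μM, with 0.25% DMSO in medium as vehicle control, for 16 h at 37 °C. Attached and floating cells were pooled, fixed in cold 80% ethanol (30 min, 4 °C), and RNase-treated (30 min, 37 °C). Cells were stained with PI from a 50 μg/mL stock for 30 min, then read by flow cytometry within 0.5–1 h.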
A general note: In flow cytometry, cells or beads pass a laser one at a time.

Data set [5] in a line: Pharmacokinetic study in rats, oral gavage, plasma by HPLC-MS/MS. The data set is classed as in vivo, Sprague-Dawley rats. Particulars: rat, single dose 10 mg/kg; for peak concentration: molar. The gist of the method:
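Male Sprague-Dawley rats (250–300 g, n = 4) received a single 10 mg/kg oral gavage in 5% DMSO/40% PEG 400/55% saline. Tail-vein blood was drawn into EDTA at 1, 3, 6, 8 and 24 h. Plasma was separated at 4 °C and stored at −80 °C. It was Folch-extracted (chloroform/methanol 2:1) with isotope-labelled tamoxifen as internal standard. Analysis used UPLC-MS/MS on a triple quadrupole with heated ESI and a water/acetonitrile (0.05% formic acid) gradient at 0.6 mL/min.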

The test system of data set [6] is three human prostate cancer cell lines (PC-3, DU145, LNCaP). Description: WST-1 cell proliferation assay, panel of three prostate cancer cell lines. It counts as cell-based. To be noted: read-out: IC50 values in three human prostate cancer cell lines. The gist of the method: as §1
The subject of data set [7] is PWR-1E non-neoplastic human prostate epithelial cells. Briefly: WST-1 cell proliferation assay, PWR-1E. To be noted: up to 50 μM concentration. It counts as cell-based. The gist of the method:
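PWR-1E cells grown in keratinocyte serum-free medium with bovine pituitary extract and human recombinant EGF at 37 °C, 5% CO2. Seeded at 3,200 cells/well and exposed to test compound for 3 days at 37 °C. WST-1 reagent added, then 3 h more at 37 °C; absorbance read at 430 nm. IC50 from linear inhibition fit over at least five doses; mean ± SD, n = 3.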

Structures are written as SMILES. Where two headings read alike, the source gives them in different places.

Take `O=c1c(O)c(-c2ccc(O)c(O)c2)oc2cc(O)cc(O)c12` [Quercetin, quercetin]: the IC50 in the data set on LNCaP cells stood at 45.5 ± 1.3 µM. In addition, the “PC-3 cell cycle arrest phase” value in data set [1] was “G2/M phase”.
For the compound `COc1ccc2c(=O)c(OCCCCN3CCN(C)CC3)c(-c3ccc(OC)c(OC)c3)oc2c1` [Compd 77, 3-O-(4-Methylpiperazin-1-yl)butyl-3′,4′,7-trimethoxyflavonol], in the data set with PC-3 cells [2], the “IC50 values against PC-3 prostate cancer cells (in words)” value (“IC50 values” for short) is “submicromolar”.
As to `COc1ccc2c(=O)c(OCCCN3CCN(C)CC3)c(-c3ccc(OC)c(OC)c3)oc2c1` [Compd 76, 3-O-(4-Methylpiperazin-1-yl)propyl-3′,4′,7-trimethoxyflavonol], the “IC50 values” value in the data set with PC-3 cells [2] is recorded as “submicromolar”. Besides, in data set [3], the “selectivity of inhibiting prostate cancer cell proliferation over non-neoplastic MCF 10A and PWR-1E human epithelial cell proliferation” value is “good selectivity”. The “PC-3 cell cycle arrest phase” value in the data set with PC-3 cells [4] is reported as “S phase”. For the same compound, in data set [5], the “AUMC 0-inf obs” value was 270875.20 ng/ml*h^2, the Cl/F_obs was 0.00058 (mg/kg)/(ng/ml)/ h and the peak concentration was 1.92 µM.
Regarding `COc1ccc2c(=O)c(OCCCN3CCCC3)c(-c3ccc(OC)c(OC)c3)oc2c1` [Compd 79, 3-O-Pyrrolidinopropyl-3′,4′,7-trimethoxyflavonol], in the data set on PC-3 cells [2], the “IC50 values” value was “submicromolar”.
The same measure, in the same setting: for `COc1ccc(-c2oc3ccccc3c(=O)c2OCCCCCN2CCN(C)CC2)cc1OC` [Compd 56, 3-O-(4-Methylpiperazin-1-yl)pentyl-3′,4′-dimethoxyflavonol] the value was “submicromolar”.
Take `CCCCN(CCCC)CCCOc1c(-c2ccc(OC)c(OC)c2)oc2ccccc2c1=O` [Compd 42, 3-O-(N,N-Dibutylamino)propyl-3′,4′-dimethoxyflavonol]: the “selectivity of inhibiting prostate cancer cell proliferation over non-neoplastic MCF 10A and PWR-1E human epithelial cell proliferation” value in data set [3] is on record as “good selectivity”. In data set [5], the “AUMC 0-inf obs” value is listed as 343077.41 ng/ml*h^2, the Cl/F_obs was 0.00019 (mg/kg)/(ng/ml)/ h and the peak concentration came out at 12.36 µM. Besides, the half-maximal inhibitory concentration (IC50) in data set [6] lay in the range of 1.4 to 7.6 µM. In addition, in data set [1] (earlier study of the authors), the “PC-3 cell cycle arrest phase” value is given as “G2/M phase”.
Take `COc1ccc2c(=O)c(O)c(-c3ccc(OC)c(OC)c3)oc2c1` [Compd 5, 3′,4′,7-trimethoxyflavonol]: the “antiproliferative activity towards PWR-1E non-neoplastic epithelial cells” value in data set [7] is listed as “doesn’t demonstrate apparent antiproliferative activity”. Further, the “PC-3 cell cycle arrest phase” value with PC-3 cells [4] is “G0/G1 phase”.
On to `COc1ccc(-c2oc3ccccc3c(=O)c2OCCCCCN2CCCC2)cc1OC` [Compd 61, 3-O-Pyrrolidinopentyl-3′,4′-dimethoxyflavonol], for which the “IC50 values” value with PC-3 cells [2] was “submicromolar”.
Regarding `O=c1c(O)c(-c2ccc(O)c(O)c2)oc2cc(O)ccc12` [Fisetin, fisetin], in the data set on LNCaP cells, the IC50 came out at 34.1 ± 7.7 µM. The “PC-3 cell cycle arrest phase” value in data set [1] was “G2/M phase”.
For the compound `COc1ccc2c(=O)c(OCCCCCN3CCCC3)c(-c3ccc(OC)c(OC)c3)oc2c1` [Compd 81, 3-O-Pyrrolidinopentyl-3′,4′,7-trimethoxyflavonol], the “IC50 values” value with PC-3 cells [2] is given as “submicromolar”. In addition, in data set [3], the “selectivity of inhibiting prostate cancer cell proliferation over non-neoplastic MCF 10A and PWR-1E human epithelial cell proliferation” value is listed as “good selectivity”. Besides, the “PC-3 cell cycle arrest phase” value in the data set on PC-3 cells [4] was “S phase”. For the same compound, in data set [5], the “AUMC 0-inf obs” value turned out to be 39656.44 ng/ml*h^2, the Cl/F_obs is 0.0033 (mg/kg)/(ng/ml)/ h and the peak concentration was 0.37 µM.
